Laboratory results published in ChEMBL document CHEMBL1133540, “4-Aminoquinolines: novel nociceptin antagonists with analgesic activity” (J Med Chem, 2000).

Experiments:
[1] = molecular target: T1, Nociceptin receptor (Homo sapiens, UniProt P41146); test: Compound was evaluated for its ability to displace [3H]nociceptin ( 0.5 nM ) binding from Opioid receptor like 1 expressed in HeLa cells; type: cell-based
In short: (§1)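 Membranes from HeLa cells expressing human ORL1 (25 μg protein/mL) in 50 mM Tris pH 8.5 with 2 mM EDTA, 0.1 mM p-aminophenylmethanesulfonyl fluoride and 2 mg/mL BSA. Incubated 30 min at room temperature with 0.5 nM [3H]nociceptin and varied compound concentrations. Bound radioactivity was collected by filtration and counted by scintillation. Nonspecific binding was set with 1 μM unlabeled nociceptin. Ki reported as mean ± SE, n=3-6.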

[2] = molecular target: T1, Nociceptin receptor; test: Percent inhibition of [3H]nociceptin ( 0.5 nM ) binding at 10 uM
In short: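 Single-point test at 10 μM compound against 0.5 nM [3H]nociceptin binding to human ORL1 in HeLa cell membranes. Buffer was Tris pH 8.5 with EDTA, protease inhibitor and BSA; incubation 30 min at room temperature. Filtration and scintillation counting. Specific binding = total minus binding in 1 μM unlabeled nociceptin. Read-out was percent inhibition.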

[3] = molecular target: T1, Nociceptin receptor; test: Ability to displace [3H]nociceptin ( 0.5 nM ) binding from Opioid receptor like 1 expressed in HeLa cells.; type: cell-based
In short: as §1, with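 “nociceptin.” for “nociceptin. Ki reported as mean ± SE, n=3-6.”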

[4] = Effect of compound on nociceptin-induced allodynia :Values are the mean ( SE of allodynia score at 20 min. significantly different from control (nociceptin alone) by the Mann-Whitney U-test.; type: functional
[5] = Effect of compound on nociceptin-induced allodynia :Values are the mean ( SE of allodynia score at 20 min.; type: functional
In short: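 Male ICR mice, 4 weeks old, unanesthetized; nociceptin (50 pg/5 μL) injected intrathecally. Test compound 0.3 mg/kg suspended in 0.5% methyl cellulose, or vehicle as control, given orally 60 min before nociceptin. Allodynia score read at 20 min; mean ± SE, n = 9; Mann–Whitney U-test versus nociceptin-alone control.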

[6] = molecular target: Delta-type opioid receptor (Homo sapiens, UniProt P41143); test: Inhibition of [3H]naltrindole (0.55 nM) binding from human Opioid receptor delta 1 expressed in CHO-K1 cells.; type: cell-based
Delta-type opioid receptor, sequence (P41143 whole entry): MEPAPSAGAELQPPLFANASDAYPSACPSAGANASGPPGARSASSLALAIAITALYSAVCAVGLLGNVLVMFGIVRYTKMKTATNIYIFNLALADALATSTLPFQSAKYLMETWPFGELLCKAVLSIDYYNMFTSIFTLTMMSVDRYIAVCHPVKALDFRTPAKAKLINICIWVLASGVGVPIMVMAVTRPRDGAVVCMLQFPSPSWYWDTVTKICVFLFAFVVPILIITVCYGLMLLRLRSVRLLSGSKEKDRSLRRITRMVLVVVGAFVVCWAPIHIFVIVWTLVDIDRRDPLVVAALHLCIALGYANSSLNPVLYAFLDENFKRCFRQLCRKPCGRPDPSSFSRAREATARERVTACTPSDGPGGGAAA
In short: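 Human δ-opioid receptor from CHO-K1 membranes in 50 mM Tris-HCl pH 7.4, 5 mM MgCl2, 10% sucrose. Incubated 1 h at room temperature with 0.55 nM [3H]naltrindole and varied compound concentrations. Filter-bound radioactivity counted. 10 μM naloxone defined nonspecific binding. Ki as mean ± SE, n=3.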

[7] = molecular target: Kappa-type opioid receptor (Homo sapiens, UniProt P41145); test: Inhibition of [3H][…] (0.55 nM) binding from human Opioid receptor kappa 1
Kappa-type opioid receptor, sequence (P41145 whole entry): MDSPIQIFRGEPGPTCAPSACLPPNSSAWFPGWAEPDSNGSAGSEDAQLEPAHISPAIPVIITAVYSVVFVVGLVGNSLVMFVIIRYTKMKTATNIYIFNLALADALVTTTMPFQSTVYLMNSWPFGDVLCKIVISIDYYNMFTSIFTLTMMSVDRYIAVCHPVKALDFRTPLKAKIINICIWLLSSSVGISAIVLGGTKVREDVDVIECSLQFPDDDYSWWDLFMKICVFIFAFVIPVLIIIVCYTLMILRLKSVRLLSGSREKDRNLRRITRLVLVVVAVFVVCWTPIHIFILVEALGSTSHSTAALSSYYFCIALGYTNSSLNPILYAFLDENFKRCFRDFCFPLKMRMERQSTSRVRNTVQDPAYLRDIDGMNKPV

[8] = molecular target: Mu-type opioid receptor (Homo sapiens, UniProt P35372); test: Inhibition of [3H]diprenorphine (0.33 nM) binding from human Opioid receptor mu 1 expressed in CHO-K1 cells.; type: cell-based
Mu-type opioid receptor, sequence (P35372 whole entry): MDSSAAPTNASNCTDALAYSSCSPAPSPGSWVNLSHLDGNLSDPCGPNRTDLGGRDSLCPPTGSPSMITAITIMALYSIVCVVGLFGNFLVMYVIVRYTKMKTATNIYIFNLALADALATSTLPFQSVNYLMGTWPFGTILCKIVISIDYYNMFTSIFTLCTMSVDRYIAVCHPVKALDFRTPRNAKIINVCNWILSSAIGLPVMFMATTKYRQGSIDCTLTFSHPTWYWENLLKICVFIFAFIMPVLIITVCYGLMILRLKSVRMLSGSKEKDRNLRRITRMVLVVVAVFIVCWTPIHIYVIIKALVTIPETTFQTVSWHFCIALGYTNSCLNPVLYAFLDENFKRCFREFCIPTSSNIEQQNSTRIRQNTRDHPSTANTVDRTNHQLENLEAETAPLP
In short: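 CHO-K1 membranes expressing human μ-opioid receptor in 50 mM Tris-HCl pH 7.4 with 5 mM MgCl2 and 10% sucrose. Incubated 2.5 h at room temperature with 0.33 nM [3H]diprenorphine over a compound concentration range. Filtration and scintillation counting. Nonspecific binding defined with 10 μM naloxone. Ki given as mean ± SE, n=3.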

T1 sequence (P41146 whole entry): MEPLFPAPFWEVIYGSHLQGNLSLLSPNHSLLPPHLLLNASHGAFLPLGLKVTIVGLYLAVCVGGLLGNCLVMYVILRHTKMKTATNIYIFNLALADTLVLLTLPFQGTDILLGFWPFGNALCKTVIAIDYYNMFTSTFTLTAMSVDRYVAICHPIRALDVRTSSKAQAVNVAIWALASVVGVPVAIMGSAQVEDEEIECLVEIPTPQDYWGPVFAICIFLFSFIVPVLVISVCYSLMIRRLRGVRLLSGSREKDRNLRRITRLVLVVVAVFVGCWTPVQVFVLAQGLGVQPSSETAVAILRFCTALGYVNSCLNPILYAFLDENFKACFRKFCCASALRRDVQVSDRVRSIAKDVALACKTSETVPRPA

SMILES | inhibition [2] [%] | Ki [3] [nM] | further results
Cc1cc(N)c2cc(NC(=O)c3ccccc3COc3ccccc3)ccc2n1 | 93.6 | – | Ki [1]: 50.7 nM
Cc1ccc(CCc2ccccc2C(=O)Nc2ccc3nc(C)cc(N)c3c2)cc1 | – | 88.5 | –
Cc1cc(N)c2cc(NC(=O)c3ccccc3COc3ccc(O)cc3)ccc2n1 | – | 46.7 | –
Cc1cc2ccc(NC(=O)c3ccccc3COc3ccc(Cl)cc3)cc2c(N)n1 | – | 37.3 | –
Cc1cc(N)c2cc(NC(=O)c3ccc(CCc4ccccc4)cc3)ccc2n1 | 48.4 | – | –
Cc1cc(N)c2cc(NC(=O)c3ccccc3COc3ccc(Cl)cc3)ccc2n1 | – | 2.2 | –
CC(C)C[C@H](NC(=O)[C@H](CCCCN)NC(=O)[C@H](CCCN=C(N)N)NC(=O)[C@H](C)NC(=O)[C@H](CO)NC(=O)[C@H](CCCCN)NC(=O)[C@H](CCCN=C(N)N)NC(=O)[C@H](C)NC(=O)CNC(=O)[C@@H](NC(=O)[C@H](Cc1ccccc1)NC(=O)CNC(=O)CNC(=O)[C@@H](N)Cc1ccccc1)[C@@H](C)O)C(=O)N[C@@H](C)C(=O)N[C@@H](CC(N)=O)C(=O)N[C@@H](CCC(N)=O)C(=O)O.CCc1ccc(OCc2ccccc2C(=O)Nc2ccc3nc(C)cc(N)c3c2)cc1 | – | – | Allodynia score [4]: < 3.11
Cc1cc(N)c2cc(NC(=O)c3ccccc3COc3ccc(N)cc3)ccc2n1 | – | 82.4 | –
Cc1ccc(OCc2ccccc2C(=O)Nc2ccc3nc(C)cc(N)c3c2)cc1 | – | 7 | –
Cc1cc(N)c2cc(NC(=O)c3cccc(CCc4ccccc4)c3)ccc2n1 | 23 | – | –
CCCc1cc(N)c2cc(NC(=O)c3ccccc3COc3ccc(Cl)cc3)ccc2n1 | – | 1.8 | –
Cc1cc(N)c2cc(NC(=O)c3ccccc3COc3ccc(C(F)(F)F)cc3)ccc2n1 | – | 1.8 | –
CC(C)C[C@H](NC(=O)[C@H](CCCCN)NC(=O)[C@H](CCCNC(=N)N)NC(=O)[C@H](C)NC(=O)[C@H](CO)NC(=O)[C@H](CCCCN)NC(=O)[C@H](CCCNC(=N)N)NC(=O)[C@H](C)NC(=O)CNC(=O)[C@@H](NC(=O)[C@H](Cc1ccccc1)NC(=O)CNC(=O)CNC(=O)[C@@H](N)Cc1ccccc1)[C@@H](C)O)C(=O)N[C@@H](C)C(=O)N[C@@H](CC(N)=O)C(=O)N[C@@H](CCC(N)=O)C(=O)O | – | – | Allodynia score [5]: 7.11
Cc1cc(N)c2cc(NC(=O)c3ccccc3Cc3ccccc3)ccc2n1 | 45.4 | – | –
Cc1cc(N)c2cc(NC(=O)c3ccccc3)ccc2n1 | 32.9 | – | –
Cc1cc(N)c2cc(NC(=O)c3ccccc3CCc3ccccc3)ccc2n1 | 90.5 | – | Ki [1]: 79.9 nM
Nc1ccnc2ccc(NC(=O)c3ccccc3COc3ccc(Cl)cc3)cc12 | – | 85.6 | –
CCc1ccc(OCc2ccccc2C(=O)Nc2ccc3nc(C)cc(N)c3c2)cc1 | – | 8.2 | Ki [6]: 8650 nM; Ki [7]: 1060 nM; Ki [8]: 103 nM
Cc1cc(N)c2cc(NC(=O)c3ccccc3CCCc3ccccc3)ccc2n1 | 98 | 121 | –
Cc1cc(N)c2cc(NC(=O)c3ccccc3COc3cccc(Cl)c3)ccc2n1 | – | 20.4 | –
Cc1cc(N)c2cc(NC(=O)c3ccccc3-c3ccccc3)ccc2n1 | 51.7 | 369 | –
CCc1cc(N)c2cc(NC(=O)c3ccccc3COc3ccc(Cl)cc3)ccc2n1 | – | 1.8 | –
Cc1cc(N)c2cc(NC(=O)c3ccccc3COc3ccc(Br)cc3)ccc2n1 | – | 2.6 | –
